Activity calls are given as the source filed them. No cut-off for these calls is given here.

Our source for the Activity and Ratio values is ChEMBL document CHEMBL1152464, “Toluidine blue-mediated photodynamic effects on staphylococcal biofilms” (2008).

The subject of assay [1] is Staphylococcus epidermidis. The experiment in a line: Phototoxicity against Staphylococcus epidermidis 1457 grown as biofilms assessed as reduction in adherent bacterial count incubated at 40 uM for 30 mins followed by irradiation with 100 J/cm'2 laser light by scanning electron microscopy. It counts as functional, organism-based. In outline:
(§1)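 Biofilms were grown on Thermanox coverslips in TSB, precoated with 20% human plasma for S. aureus, and incubated with 40 μM TBO for 30 min in the dark, either unirradiated or irradiated at 100 J/cm². They were washed, fixed in 2.5% glutaraldehyde/0.1 M cacodylate pH 7.2 for 1 h at 4°C, ethanol-dehydrated, critical-point dried, and gold-coated. SEM was at ×1,000.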

Assay [2] relates to Staphylococcus aureus. Briefly: Phototoxicity against Staphylococcus aureus isolate LP grown as biofilms assessed as reduction in adherent bacterial count incubated at 40 uM for 30 mins followed by irradiation with 100 J/cm'2 laser light by scanning electron microscopy. Format: functional, organism-based. The gist of the method: as §1
Assay [3] in a line: Ratio of phototoxicity against Staphylococcus aureus isolate LP grown as biofilms to phototoxicity against Staphylococcus epidermidis 1457. It counts as functional. In outline:
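Cell survival for each species was derived as CFU (TBO + light)/CFU (TBO alone) after biofilms were incubated with 40 μM TBO for 30 min in the dark and irradiated with a 640 nm diode laser at 42 mW/cm², compared at 25 J/cm². Unpaired two-sided t test.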

The test system of assay [4] is Staphylococcus epidermidis. Briefly: Phototoxicity against Staphylococcus epidermidis 1457 grown as biofilms incubated at > 40 uM followed by irradiation with 1 to 200 J/cm2 laser light. Format: functional, organism-based. The gist of the method:
(§2)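 Biofilms were grown 16 h at 37°C in TSB + 0.25% glucose, with plasma-coated wells for S. aureus. They were then incubated with TBO (10–80 μM tested) in the dark for 30 min at 37°C and irradiated with a 640 nm diode laser, 1-cm spot, 42 mW/cm², at varied light doses. Cells were scraped, sonicated, serially diluted, and plated. Surviving fraction is CFU (TBO + light)/CFU (TBO alone). Duplicate biofilms, three experiments.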

In assay [5] the test system is Staphylococcus aureus. Briefly: Antimicrobial activity against Staphylococcus aureus isolate LP grown as biofilms at 40 uM incubated in dark for 30 mins. Format: functional, organism-based. The gist of the method:
(§3)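 Biofilms grown 16 h at 37°C in polystyrene wells from overnight TSB cultures diluted in TSB + 0.25% glucose (S. epidermidis 1:200, S. aureus 1:50, S. aureus wells precoated with 20% human plasma). TBO in PBS added, kept dark 30 min at 37°C, no light. Biofilms scraped, sonicated, vortexed, and plated on TSB agar. CFU counted after 24 h at 37°C in the dark and compared with PBS-only controls.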

Assay [6] relates to Staphylococcus epidermidis. The experiment in a line: Phototoxicity against Staphylococcus epidermidis 1457 grown as biofilms assessed as appearance of large cellular aggregates surrounded by extracellular matrix incubated at 40 uM for 30 mins in dark by scanning electron microscopy. It counts as functional, organism-based. The gist of the method:
as §1

Assay [7] concerns Staphylococcus aureus. The experiment in a line: Phototoxicity against Staphylococcus aureus isolate LP grown as biofilms assessed as dead cells incubated at 40 uM for 30 mins in dark using SYTO9 staining by confocal laser scanning microscopy. It counts as functional, organism-based. The gist of the method: (§4)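 Biofilms were grown 16 h at 37°C on glass coverslips, plasma-coated for S. aureus, and treated with 40 μM TBO for 30 min in the dark, then left dark or irradiated at 640 nm to 100 or 200 J/cm². They were stained with SYTO9/propidium iodide (1 μl of each stock per 3 ml PBS) for 15 min at 22°C in the dark and imaged by confocal microscopy. Red = membrane-damaged/dead, green = viable.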

Assay [8] concerns Staphylococcus epidermidis. Briefly: Phototoxicity against Staphylococcus epidermidis 1457 grown as biofilms assessed as dead cells incubated at 40 uM for 30 mins in dark using SYTO9 staining by confocal laser scanning microscopy. Format: functional, organism-based. In outline: as §4
Assay [9] deals with Staphylococcus aureus. The experiment in a line: Phototoxicity against Staphylococcus aureus isolate LP grown as biofilms assessed as decrease in survival incubated at 40 uM followed by irradiation with 1 to 200J/cm2 laser light. It counts as functional, organism-based. The gist of the method:
as §2

Assay [10] has as its system Staphylococcus epidermidis. The experiment in a line: Phototoxicity against Staphylococcus epidermidis 1457 grown as biofilms assessed as log reduction in survival fraction incubated at 40 uM for 30 mins followed by irradiation with 100 J/cm'2 laser light in presence of TEDTA pretreated for 1 hr. It counts as functional. The gist of the method: (§5)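 Biofilms were pretreated with 20 mM TEDTA in PBS for 1 h. They were then given 40 μM TBO, 30 min in the dark at 37°C, and 640 nm laser at 42 mW/cm² to 100 J/cm². Colony counts were made after scraping, sonication, and plating. Controls: TEDTA+TBO without light, TEDTA alone, and untreated. Survival was compared with TBO + light without TEDTA using an unpaired two-sided t test.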

Assay [11] relates to Staphylococcus epidermidis. Briefly: Phototoxicity against Staphylococcus epidermidis 1457 grown as biofilms assessed as reduction in adherent bacterial count incubated at 40 uM for 30 mins followed by irradiation with 100 J/cm'2 laser light by scanning electron microscopy in presence of TEDTA pretreated for 1 hr. It counts as functional, organism-based. The gist of the method: (§6)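 Thermanox coverslip biofilms (plasma-precoated for S. aureus) were pretreated with 20 mM TEDTA for 1 h, given 40 μM TBO for 30 min in the dark, and irradiated at 100 J/cm². They were then fixed in glutaraldehyde/cacodylate, dehydrated in graded ethanol, critical-point dried, gold-coated, and imaged by SEM at ×1,000.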

In assay [12] the test system is Staphylococcus aureus. Briefly: Phototoxicity against Staphylococcus aureus isolate LP grown as biofilms incubated at > 40 uM followed by irradiation with 1 to 200 J/cm2 laser light. Format: functional, organism-based. In outline:
as §2

Assay [13] relates to Staphylococcus epidermidis. Briefly: Phototoxicity against Staphylococcus epidermidis 1457 grown as biofilms assessed as dead cells incubated at 40 uM for 30 mins followed by irradiation with 200 J/cm'2 laser light using propidium iodide staining by confocal laser scanning microscopy. It counts as functional, organism-based. The gist of the method:
as §4

The test system of assay [14] is Staphylococcus aureus. Briefly: Phototoxicity against Staphylococcus aureus isolate LP grown as biofilms assessed as dead cells incubated at 40 uM for 30 mins followed by irradiation with 200 J/cm'2 laser light using propidium iodide staining by confocal laser scanning microscopy. Format: functional, organism-based. The gist of the method: as §4
Assay [15] concerns Staphylococcus aureus. Briefly: Phototoxicity against Staphylococcus aureus isolate LP grown as biofilms assessed as appearance of large cellular aggregates surrounded by extracellular matrix incubated at 40 uM for 30 mins in dark by scanning electron microscopy. Format: functional, organism-based. In outline:
as §1

The subject of assay [16] is Staphylococcus epidermidis. The experiment in a line: Phototoxicity against Staphylococcus epidermidis 1457 grown as biofilms assessed as dead cells incubated at 40 uM for 30 mins followed by irradiation with 100 J/cm'2 laser light using SYTO9 staining by confocal laser scanning microscopy. It counts as functional, organism-based. The gist of the method: as §4
The test system of assay [17] is Staphylococcus aureus. Briefly: Phototoxicity against Staphylococcus aureus isolate LP grown as biofilms assessed as dead cells incubated at 40 uM for 30 mins followed by irradiation with 100 J/cm'2 laser light using SYTO9 staining by confocal laser scanning microscopy. It counts as functional, organism-based. In outline: as §4
In assay [18] the test system is Staphylococcus epidermidis. Briefly: Phototoxicity against Staphylococcus epidermidis 1457 grown as biofilms assessed as dead cells incubated at 40 uM for 30 mins in dark using SYTO9 staining by confocal laser scanning microscopy in presence of TEDTA pretreated for 1 hr. Format: functional, organism-based. In outline: (§7)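 Coverslip biofilms (plasma-coated for S. aureus) were pretreated with 20 mM TEDTA for 1 h and exposed to 40 μM TBO for 30 min in the dark. They were stained with SYTO9 plus propidium iodide for 15 min at 22°C in the dark and examined by confocal laser scanning microscopy for red (dead) versus green (viable) cells.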

Assay [19] concerns Staphylococcus epidermidis. The experiment in a line: Antimicrobial activity against Staphylococcus epidermidis 1457 grown as biofilms at 40 uM incubated in dark for 30 mins. It counts as functional, organism-based. In outline:
as §3

Assay [20] deals with Staphylococcus aureus. Briefly: Phototoxicity against Staphylococcus aureus isolate LP grown as biofilms assessed as reduction in adherent bacterial count incubated at 40 uM for 30 mins followed by irradiation with 100 J/cm'2 laser light by scanning electron microscopy in presence of TEDTA pretreated for 1 hr. Format: functional, organism-based. In outline: as §6
Assay [21] concerns Staphylococcus aureus. The experiment in a line: Increase in phototoxicity against Staphylococcus aureus isolate LP grown as biofilms incubated at 40 uM for 30 mins followed by irradiation with 100 J/cm'2 laser light in presence of TEDTA pretreated for 1 hr. It counts as functional, organism-based. In outline: as §5
For assay [22], the system named is Staphylococcus epidermidis. Briefly: Phototoxicity against Staphylococcus epidermidis 1457 grown as biofilms assessed as decrease in survival incubated at 40 uM followed by irradiation with 1 to 200 J/cm2 laser light. Format: functional, organism-based. In outline:
as §2

For assay [23], the system named is Staphylococcus aureus. The experiment in a line: Phototoxicity against Staphylococcus aureus isolate LP grown as biofilms assessed as dead cells incubated at 40 uM for 30 mins in dark using SYTO9 staining by confocal laser scanning microscopy in presence of TEDTA pretreated for 1 hr. It counts as functional, organism-based. The gist of the method:
as §7

Take `Cc1cc2nc3ccc(N(C)C)cc3[s+]c2cc1N.[Cl-]` [TOLONIUM CHLORIDE]: the outcome in assay [1], in assay [2], in assay [4], in assay [6], in assay [9] and in assay [11] was Active. Besides, the result in assay [12], in assay [13], in assay [14], in [15], in [18] and in [20] was Active. The result in [22] and in [23] was Active. For the same compound, in assay [3], the Ratio amounted to 10. The outcome in assay [5], in assay [7], in assay [8], in assay [16], in assay [17] and in assay [19] was inactive. Besides, the outcome in assay [21] was inactive. For the same compound, the Activity in [10] is given as 1.
